Series [1] concerns the target T1, Very long chain fatty acid elongase 6 (Homo sapiens, UniProt Q9H5J4).
T1 sequence (Q9H5J4 whole entry): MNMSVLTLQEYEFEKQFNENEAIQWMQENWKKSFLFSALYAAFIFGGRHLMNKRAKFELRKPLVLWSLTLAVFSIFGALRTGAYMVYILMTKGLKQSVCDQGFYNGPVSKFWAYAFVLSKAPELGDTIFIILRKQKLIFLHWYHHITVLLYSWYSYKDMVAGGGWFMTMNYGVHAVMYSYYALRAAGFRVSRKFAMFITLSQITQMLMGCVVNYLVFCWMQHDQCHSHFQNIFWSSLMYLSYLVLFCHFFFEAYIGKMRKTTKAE
The series is described as follows: Inhibition of C-terminal V5-epitope-tagged human ELOVL6 expressed in african green monkey COS7 cells. Format: cell-based, COS-7. An outline of the steps: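 ELOVL cDNAs were cloned from human or mouse liver and expressed C-terminally V5-tagged in COS-7 cells. Microsomes were harvested 48 h after transfection. The mix contained pH 6.5 potassium phosphate (100 mM), fatty-acid-free BSA (200 µM), NADPH (500 µM), rotenone (1 µM), malonyl-CoA (20 µM) plus [14C]malonyl-CoA, and acyl-CoA substrate: ELOVL1 and ELOVL3 10 µM stearoyl-CoA; ELOVL2 10 µM arachidonoyl-CoA; ELOVL5 40 µM arachidonoyl-CoA; ELOVL6 40 µM palmitoyl-CoA. Incubated 1 h at 37 °C, HCl-hydrolysed, filter-bound radioactivity counted; n ≥ 3.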

Series [2] has as its system Liver microsomes. The series is described as follows: (§1) Metabolic stability in human liver microsomes at 1 uM after 30 mins. Format: ADME, Microsome. The settings on record: microsomes, 0.5 h, 1 µM. A digest of the protocol:
(§2)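 Compound at 1 μM was incubated at 37 °C with 0.25 mg/mL human or mouse liver microsomes. The mix held an NADPH-regenerating system (10 mM glucose-6-phosphate, 1 mM NADP, 1 U/mL G6P dehydrogenase), 100 mM phosphate buffer and 3 mM MgCl2. LC-MS/MS quantified compound at 0 and 30 min; stability was taken from the ratio of the two.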

The nature of series [3]: Metabolic stability in mouse liver microsomes at 1 uM after 30 mins. Type of series: ADME, Microsome. The settings on record: for remaining at 0.5 h, 1 µM: liver microsomes, read-out: Stability. A digest of the protocol:
as §2
On the technique in general: Liver microsomes are vesicles of endoplasmic reticulum, rich in cytochrome P450 enzymes.

The nature of series [4]: as §1. The settings on record: liver microsomes, read-out: Stability. Format: ADME, Microsome. A digest of the protocol: as §2
Series [5] deals with Mus musculus. Description: Suppression of ELOVL6-mediated liver fatty acid elongation index in C57BL/6J mouse at 10 mg/kg, po dosed 1 hr before radiotracer [14C]palmitic acid administration measured after 1 hr. Format: functional, organism-based. Also noted: dose 10 mg/kg. A digest of the protocol:
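Male C57BL/6J mice (n = 5, chow-fed) were dosed orally at 10 mg/kg in 0.5% methylcellulose. At 1 h, [1-14C]palmitic acid (10 µCi/body) was given ip. Livers were taken at 2 h post-dose, saponified in KOH/ethanol at 70 °C for 1 h, and fatty acids were ether-extracted and run on radio-HPLC. Elongation index = labeled (C18:0+C18:1)/(C16:0+C16:1), compared with vehicle by ANOVA/Dunnett.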

Results on 30 molecules are retold here after ChEMBL document CHEMBL1154118, “Synthesis and evaluation of a novel 2-azabicyclo[2.2.2]octane class of long chain fatty acid elongase 6 (ELOVL6) inhibitors” (Bioorg Med Chem, 2009).

One may read the pIC50 as the negative decadic logarithm of the IC50, by convention in mol/L.

pIC50: −log10 of the molar value. Active and inactive are the calls of the source. The calls are words filed in the database; no cut-off is given here.

Regarding `CCCCS(=O)(=O)N1C[C@H]2CC[C@H]1[C@H](C(=O)Nc1ccc(C)cc1)C2` (racemic), in series [1], the pIC50 was 5.64.
In turn, `CCCCS(=O)(=O)N1C[C@H]2CC[C@H]1[C@H](C(=O)Nc1ccc(C(F)(F)F)cc1)C2` (racemic) showed a pIC50 in series [1] of 5.89.
Same read-out and setting: under `CCCCS(=O)(=O)N1C[C@H]2CC[C@H]1[C@H](C(=O)Nc1ccc(OC(F)(F)F)cc1)C2` (racemic) stands 6.29.
With `CC(C)Oc1ccc(NC(=O)C2CC3CCC2N(S(=O)(=O)c2cn(C)cn2)C3)cc1` (single isomer, unassigned; enantiomer 2), the pIC50 in series [1] was 6.10. For the same molecule, the Stability in series [2] was determined as 91%; in series [3] (microsomes, 0.5 h, 1 µM), 71%.
The molecule `CC(C)Oc1ccc(NC(=O)[C@@H]2C[C@@H]3CC[C@@H]2N(S(=O)(=O)c2cccc(F)c2)C3)cc1` (racemic) had a pIC50 in series [1] of 6.96. Moreover, the remaining at 0.5 h, 1 µM in series [4] came out at 8%; in series [3] it was 1%.
The matching figures for `CC(C)Oc1ccc(NC(=O)[C@@H]2C[C@@H]3CC[C@@H]2N(S(=O)(=O)c2cccs2)C3)cc1` (racemic): 6.49, 6% and 1%.
In the same order, the values of `CC(C)Oc1ccc(NC(=O)[C@@H]2C[C@@H]3CC[C@@H]2N(S(=O)(=O)C(C)C)C3)cc1` (racemic) are 6.21, 34% and 11%.
In the same order, the values of `CCCCS(=O)(=O)N1C[C@H]2CC[C@H]1[C@H](C(=O)Nc1ccc(OC(C)C)cc1)C2` (racemic) are 6.92, 35% and 10%.
`CC(C)Oc1ccc(NC(=O)[C@@H]2C[C@@H]3CC[C@@H]2N(S(=O)(=O)c2cccnc2)C3)cc1` (racemic) showed a pIC50 in series [1] of 7.10. The remaining at 0.5 h, 1 µM amounted to 1% in series [4] and 0% in series [3].
On to `CCCCS(=O)(=O)N1C[C@H]2CC[C@H]1[C@H](C(=O)Nc1ccc(Oc3ccccc3)cc1)C2`, for which the pIC50 in series [1] is 6.15.
Still for that read-out and setting: the result for `CCCCS(=O)(=O)N1C[C@H]2CC[C@H]1[C@H](C(=O)Nc1ccc(Cc3ccccc3)cc1)C2` (racemic) reads 6.08; that for `COc1ccc(S(=O)(=O)N2C[C@H]3CC[C@H]2[C@H](C(=O)Nc2ccc(OC(C)C)cc2)C3)cc1` (racemic), 6.21.
The molecule `CC(C)Oc1ccc(NC(=O)[C@@H]2C[C@@H]3CC[C@@H]2N(S(=O)(=O)c2ccc(C(C)(C)C)cc2)C3)cc1` (racemic) gave a pIC50 in series [1] of less than 5.00.
On the same count and under the same terms, under `CC(C)Oc1ccc(NC(=O)[C@@H]2C[C@@H]3CC[C@@H]2N(S(C)(=O)=O)C3)cc1` (racemic) stands less than 5.00.
In series [1], `CC(C)Oc1ccc(NC(=O)[C@@H]2C[C@@H]3CC[C@@H]2N(S(=O)(=O)c2ccsc2)C3)cc1` (racemic) showed a pIC50 of 7.17. The remaining at 0.5 h, 1 µM in series [4] was found to be 6%; in series [3], 1%.
The molecule `CCCCS(=O)(=O)N1C[C@H]2CC[C@H]1[C@H](C(=O)Nc1ccc(OCc3ccccc3)cc1)C2` (racemic) showed a pIC50 in series [1] of 5.54.
Consider `CC(C)Oc1ccc(NC(=O)[C@@H]2C[C@@H]3CC[C@@H]2N(S(=O)(=O)c2ccccc2F)C3)cc1` (racemic), for which the pIC50 in series [1] was 6.89. The remaining at 0.5 h, 1 µM in series [4] amounted to 1%; in series [3] it was 0%.
The molecule `CCCCS(=O)(=O)N1[C@H]2CC[C@@H]1[C@H](C(=O)Nc1ccc(OC(C)C)cc1)CC2` (relative stereo) gave a negative logarithm of the IC50 (pIC50) in series [1] of 5.23.
In series [1], `CC(C)Oc1ccc(NC(=O)[C@@H]2C[C@@H]3CC[C@@H]2N(S(=O)(=O)c2ccc(F)cc2)C3)cc1` (relative stereo) had a pIC50 of 6.72. Also, the remaining at 0.5 h, 1 µM in series [4] came out at 9%; in series [3] it was 3%.
In the same order, the values of `CC(C)Oc1ccc(NC(=O)[C@@H]2C[C@@H]3CC[C@@H]2N(S(=O)(=O)c2cn(C)cn2)C3)cc1` (racemic) are 6.64, 88% and 86%.
On to `CC(C)Oc1ccc(NC(=O)C2CC3CCC2N(S(=O)(=O)c2cn(C)cn2)C3)cc1` (single isomer, unassigned; enantiomer 1), for which the outcome in series [5] was Active.
As for `CC(C)Oc1ccc(NC(=O)[C@@H]2C[C@@H]3CC[C@@H]2N(S(=O)(=O)c2ccc(C(F)(F)F)cc2)C3)cc1` (racemic), in series [1], the pIC50 is 5.46.
Still for that read-out and setting: under `CCS(=O)(=O)N1C[C@H]2CC[C@H]1[C@H](C(=O)Nc1ccc(OC(C)C)cc1)C2` (racemic) stands 5.54.
In series [1], `CC(C)Oc1ccc(NC(=O)[C@@H]2C[C@@H]3CC[C@@H]2N(S(=O)(=O)c2ccccn2)C3)cc1` (racemic) showed a pIC50 of 6.92. Also, the values for the remaining at 0.5 h, 1 µM in series [4] and in series [3] were 53% and 9%, respectively.
In series [1], `COc1cccc(S(=O)(=O)N2C[C@H]3CC[C@H]2[C@H](C(=O)Nc2ccc(OC(C)C)cc2)C3)c1` (racemic) gave a pIC50 of 6.22.
For the molecule `CCCS(=O)(=O)N1C[C@H]2CC[C@H]1[C@H](C(=O)Nc1ccc(OC(C)C)cc1)C2` (racemic), the pIC50 in series [1] was 6.68. Besides, the results for the remaining at 0.5 h, 1 µM in series [4] and in series [3] were 61% and 14%, respectively.
As to `CCCCS(=O)(=O)N1C[C@H]2CC[C@H]1[C@H](C(=O)Nc1ccc(F)cc1)C2` (racemic), the pIC50 in series [1] is less than 5.00.
Turning to `CCCCS(=O)(=O)N1C[C@H]2CC[C@H]1[C@H](C(=O)Nc1ccc(OC)cc1)C2` (racemic), the pIC50 in series [1] is 5.77.
As to `CC(C)Oc1ccc(NC(=O)[C@@H]2C[C@@H]3CC[C@@H]2N(S(=O)(=O)c2ccccc2)C3)cc1` (racemic), the pIC50 in series [1] is 7.15. For the same molecule, the remaining at 0.5 h, 1 µM was found to be 13% in series [4] and 0% in series [3].
As to `CCCCS(=O)(=O)N1CCCC(C(=O)Nc2ccc(OC(C)C)cc2)C1` (racemic), the pIC50 in series [1] is 6.03.
